Compound activity: PubChem, several laboratories
Beta apoptosis = beta cell apoptosis inhibition; protection from apoptosis, % (no concentration beside the values); 0.8% of 300,000 active; INS-1E cytokine-induced death, ATP luminescence, 48 h; percent of positive-control rescue, neutral wells zero;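 active = Every replicate reaches about 75%, or at least half do and their mean reaches it too, limit read from the data; inconclusive = At least half of replicates reach the limit but their mean does not; inactive = Under half of replicates reach the limit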;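 also: 0% = cytokine-treated negative control wells and 100% = positive control rescue; higher means more ATP so stronger rescue from cytokine killing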
T cruzi repl = T. cruzi replication inhibition; T. cruzi beta-gal in NIH3T3, luminescence, 90 h; inhibition, % (no concentration beside the values); 1.4% of 300,000 active; AID 1885;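 active = mean inhibition across valid replicates above about 55%, limit read from the data; inconclusive = mean below that limit but half or more replicates reach it; inactive = mean below it, under half of replicates reach it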;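 also: signal also drops with host cell toxicity which is not excluded here; 0% = plate median of DMSO wells and 100% = zero luminescence signal; higher percent means less beta-gal luminescence so fewer parasites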
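System: Mouse NIH/3T3 fibroblasts infected with β-gal-expressing T. cruzi Tulahuen C4 | Quantity: NIH/3T3 cells, 5,000 per well | Reagent: 5000 reporter trypomastigotes per well | Dosing: Compound pinned at 50 nL/well, DMSO | Schedule: 3 h host attachment, then at least 90 h co-culture | Detection: GalScreen luminescence, 60 min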
CSC inhib = cancer stem cell inhibition. cancer stem cell-like cells viability, luminescence. inhibition, % at 7.5 µM. 1.1% of 300,000 active; in the data active = inhibition above about 75%; inconclusive = no clear call, values can overlap the other calls; tested in HMLE shEcad cells
Lmaj promast = Leishmania major promastigote growth inhibition; Leishmania major promastigotes, resazurin fluorescence viability; inhibition, % at 10 µM; 9% of 200,000 active; in the data active = inhibition above about 50%;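 also: promastigotes grown with compound for 44 hours at 28 °C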
Mdm2-MdmX inh = inhibitors of human Mdm2/MdmX interaction | O15151+Q00987 | SaOS-2 split-luciferase Mdm2/MdmX complementation, luminescence | inhibition, % at 8 µM | 3% of 330,000 active | AID 485346;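 active = inhibition of at least 50% at 8 µM in the primary screen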
Target sequence (O15151 whole entry, looked up): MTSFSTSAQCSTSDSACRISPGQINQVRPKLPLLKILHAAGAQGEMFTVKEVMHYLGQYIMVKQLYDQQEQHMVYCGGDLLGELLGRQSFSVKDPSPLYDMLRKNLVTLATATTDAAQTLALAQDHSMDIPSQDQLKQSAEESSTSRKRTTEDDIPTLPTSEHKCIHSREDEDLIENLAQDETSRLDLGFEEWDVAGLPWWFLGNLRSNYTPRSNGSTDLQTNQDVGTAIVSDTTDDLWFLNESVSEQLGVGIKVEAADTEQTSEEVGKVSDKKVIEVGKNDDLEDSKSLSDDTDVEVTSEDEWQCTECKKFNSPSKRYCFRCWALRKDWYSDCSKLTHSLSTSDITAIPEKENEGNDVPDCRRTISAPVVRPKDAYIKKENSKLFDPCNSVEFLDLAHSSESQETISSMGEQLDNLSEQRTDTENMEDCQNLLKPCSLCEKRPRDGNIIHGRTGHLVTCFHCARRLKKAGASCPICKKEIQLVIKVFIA
Target sequence (Q00987 whole entry, looked up): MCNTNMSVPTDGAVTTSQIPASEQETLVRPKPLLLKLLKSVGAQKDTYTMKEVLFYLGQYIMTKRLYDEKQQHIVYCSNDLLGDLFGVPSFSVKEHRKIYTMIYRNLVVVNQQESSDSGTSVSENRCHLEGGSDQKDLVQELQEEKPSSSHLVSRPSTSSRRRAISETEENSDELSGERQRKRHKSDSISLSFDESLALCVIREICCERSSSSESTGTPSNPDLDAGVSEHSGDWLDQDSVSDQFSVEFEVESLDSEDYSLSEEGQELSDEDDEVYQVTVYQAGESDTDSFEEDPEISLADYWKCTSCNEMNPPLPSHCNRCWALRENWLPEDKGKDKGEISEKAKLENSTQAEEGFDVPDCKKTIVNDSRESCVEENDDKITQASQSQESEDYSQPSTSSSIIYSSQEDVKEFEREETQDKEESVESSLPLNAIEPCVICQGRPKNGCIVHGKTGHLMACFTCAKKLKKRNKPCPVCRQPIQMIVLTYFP
SKKanGAS inh = SKKanGAS growth inhibition | S. pyogenes SKKanGAS, kanamycin growth, BacTiter-Glo, 6 h | inhibition, % at 7.5 µM | 1.3% of 300,000 active | AID 1662;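 active = mean replicate score, as percent of positive control median, at least 50; inconclusive = mean below 50 but one replicate at or above 50; inactive = mean and every replicate below 50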;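 also: strain carries kanamycin resistance gene driven by streptokinase promoter and grows in 40 µg/ml kanamycin; loss of luminescence reflects streptokinase promoter inhibition or plain growth inhibition; 0% = median of DMSO wells and 100% = positive control at its reference dose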
An asterisk follows results filed as active; ? = inconclusive; . = no result shown; ! = a repeat was not active. Sampled rows, rich in hits. Any-hit rate of the full collection: about 9.4%.

SMILES	Beta apoptosis	T cruzi repl	CSC inhib	Lmaj promast	Mdm2-MdmX inh	SKKanGAS inh
O=C(Nc1ccccc1)N1CCCC1	1	-4	-5	97*	11	4
COc1ccc(N=c2cc(-c3ccc(OC)cc3)oc3ccccc23)cc1	22	40	-4	42	8	6
CCOC(=O)c1cc(S(=O)(=O)NC2CCC(C)CC2)cn1C (stereo not given)	6	-6	-12	.	16	1
COc1ccc(CN2CCN(Cc3ccc4ccccc4c3)CC2)cc1OC	1	37	-5	.	4	2
Cc1cccc2c1NC(=O)/C2=C\C(=O)c1cccs1	6	5	83*	100*	33	-3
COc1ccccc1N1CCN(C(=O)c2ccc3c(=O)n(Cc4ccco4)c(=S)[nH]c3c2)CC1	-3	-2	4	32	19	22
COc1ccc(CCN=C(C)c2cc(C)c(C)cc2O)cc1OC	2	-6	-12	.	-31	3
Cc1cc(C)c2nc(/N=C(\N)NC(=O)c3ccccc3)nc(C)c2c1	2	9	-3	.	37	-9
COCCCN1C(=O)c2ccc(C(=O)NCc3ccccn3)cc2C1=O	1	-11	-7	.	12	3
Cc1[nH]c2ccccc2c1/C=N/Nc1ccccn1	.	1	.	56*	.	2
Cc1cccc(/C=N/NC(=O)c2cc(Br)ccc2OCc2ccccc2)n1	.	18	2	.	23	19
COc1ccc(Cl)cc1NC(=O)CN(C)C(=O)c1cc(C)oc1C	-3	.	-11	.	29	.
CN1CCN(Cc2ccc(OCc3ccccc3)cc2)CC1	18	52	38	95*	-78	-15
CC(=O)Nc1ccccc1-c1nc2ccc(C(=O)N3CCN(c4cc(C)ccc4C)CC3)cc2[nH]c1=O	-4	-1	2	56*	20	6
CCN1CCN(c2ccc(NC(=O)c3ccccc3F)cc2Cl)CC1	0	-2	11	75*	-24	0
Cc1ccc(N/N=C/c2ccncc2)cc1	-1	15	79*	.	-26	0
CCOC(=O)c1sc2ncnc(N3CCN(CC)CC3)c2c1C	-3	77*	8	24	-9	4
O=C(NCC1CCCO1)c1cc2nc(-c3ccco3)cc(C(F)(F)Cl)n2n1 (stereo not given)	-2	8	15	.	6	0
CC1(C)CC(=O)C=C(c2cccc3c2sc2ccccc23)C1	-4	.	19	.	-39	.
O=C(N/N=C/c1cccc(O)c1)c1ccc2c(c1)OCCO2	4	-7	14	.	-96	-2
O=C(O)c1cc(-c2ccccc2)nc2nc(N3CCCCC3)sc12	8	-4	2	-5	-2	21
CC(=O)Nc1cc(C(=O)N(C)Cc2ccccc2)ccc1S(=O)(=O)c1ccc(C)cc1	.	4	.	.	-2	2
COc1ccc(-n2c(=S)[nH]c3cc(C(=O)Nc4ccccc4OC)ccc3c2=O)cc1	77*	-19	-12	-8	40	0
COCC(C)n1c(SCC(=O)Nc2c(C)n(C)n(-c3ccccc3)c2=O)nc2ccccc2c1=O (stereo not given)	-2	.	-21	.	10	.
CCN(CC)CCNC(=O)C(=O)Nc1cc2c3c(c1)CC(=O)N3CCC2	-2	0	2	.	-1	5
SMILES	Beta apoptosis	T cruzi repl	CSC inhib	Lmaj promast	Mdm2-MdmX inh	SKKanGAS inh
CCCC(=O)Nc1ccc(-c2ccc(NC(=O)CCC)cc2)cc1	-3	-5	-2	-2	5	7
COc1ccc(NS(=O)(=O)c2ccc(S(=O)(=O)N3CCCC3)cc2)cc1	7	-1	3	52*	25	-3
N#Cc1c(-c2ccc(Br)cc2)cc(-c2cccnc2)nc1N	3	22	2	4	-5	6
CCOCC(=O)Nc1nc2ccccc2s1	-5	-7	-14	0	-39	-10
CCOc1cc(S(=O)(=O)N(Cc2ccccc2)Cc2ccccc2)c(OCC)cc1-n1cnnn1	.	44	.	92*	.	2
CN(C)S(=O)(=O)c1cccc(NC(=O)CO/N=C(\N)c2ccccc2)c1	.	0	2	.	21	-3
Cc1ccc(-c2ccc(S(=O)(=O)N3CCN(C)CC3)cc2)cc1	-2	11	-7	-9	-8	1
COc1ccc(/C=N/OCC(=O)NC(c2ccccc2)c2ccccc2)c(OC)c1	2	22	20	100*	16	-1
Cc1ccc(-c2nc3cccnc3s2)cc1NS(=O)(=O)c1ccc2c(c1)OCCO2	8	22	77*	30	39	40
Cc1ccc(C)c(Nc2nc(N)c3ccccc3n2)c1	24	45	-13	98*	-78	-3
CSc1cccc(NC(=S)N2CCCN(Cc3ccccc3F)C2)c1	-2	-3	1	76*	-6	4
Cc1cc(C)nc(NS(=O)(=O)c2ccc(NC(=O)c3cc(-c4ccccc4)nc4ccccc34)cc2)n1	-3	18	11	67*	22	2
COc1ccc(C2NC(=O)NC(C)=C2C(=O)OCC2CCCCC2)cc1OC (stereo not given)	2	13	7	.	-3	-4
O=C(COc1ncnc2cc([N+](=O)[O-])ccc12)NC(=O)NC1CCCCC1	-4	67*	-6	23	9	1
CCCC1(C)Nc2ccccc2-c2nc3ccccc3n21 (stereo not given)	6	1	-11	85*	-7	-2
COc1ccc(NC(=O)CCN2CCN(S(=O)(=O)c3ccc(OC)cc3)CC2)cc1	-6	5	-7	-2	9	8
CN(C)C(=O)CCC(=O)N1CCCC(C(=O)c2ccc(C(F)(F)F)cc2)C1 (stereo not given)	1	-2	-1	.	9	-2
Cc1ccc(S(=O)(=O)N2CC(O)CC2C(=O)O)cc1 (stereo not given)	-1	-15	2	.	-8	1
CN1/C(=C/C(=O)c2cccs2)Sc2ccccc21	.	-5	-9	10	-116	-13
O=S(=O)(c1ccccc1F)N1CCN(Cc2cc3c(cc2Br)OCCO3)CC1	10	.	.	.	14	.
Cc1ccc(-c2nc3ccccc3[nH]2)cc1NC(=O)c1sc2cc(Cl)ccc2c1Cl	3	60*	5	36	46	8
Cc1ccc(S(=O)(=O)Nc2ccc(O)c3ncccc23)cc1	49	44	29	99*	27	0
COc1cnc(-c2ccccn2)nc1Sc1ccccc1	50	65*	17	100*	42	91*
CSCCC(NC(=O)c1ccco1)C(=O)N(C)CC(=O)Nc1c(Cl)cccc1Cl (stereo not given)	.	-1	-14	.	16	3
c1ccc(CSc2ncccn2)cc1	-2	-11	-2	-4	-11	-3
